Measured values reported in ChEMBL document CHEMBL1151686, “Antimalarial activity enhancement in hydroxymethylcarbonyl (HMC) isostere-based dipeptidomimetics targeting malarial aspartic protease plasmepsin” (Bioorg Med Chem, 2008).

Key:
Plasmepsin II = Plasmepsin II (Plasmodium falciparum, UniProt P46925); assay: Inhibition of Plasmodium falciparum plasmepsin-2
How it was run: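 Plm II (400 nM) hydrolysis of chromogenic substrate H-Ala-Leu-Glu-Arg-Thr-Phe-Phe(p-NO2)-Ser-Phe-Pro-Thr-OH (163 μM) in 10 mM sodium formate pH 4.0, 2% DMSO, 25 °C, with increasing inhibitor. Rates fitted to tight-binding competitive inhibition equations for Ki.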

[1] = target: Protease (Human immunodeficiency virus 1) (UniProt Q9YQ12); assay: Inhibition of recombinant HIV1 protease at 50 nM
Chain of Protease (Human immunodeficiency virus 1) (Q9YQ12 as listed by the source): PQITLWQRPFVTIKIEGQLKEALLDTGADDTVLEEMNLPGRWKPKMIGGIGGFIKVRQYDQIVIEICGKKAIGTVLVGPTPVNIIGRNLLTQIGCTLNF
How it was run: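 Recombinant HIV-1 PR (2 μg/mL stock) was mixed with inhibitor (500 nM solution in DMSO) in MES–NaOH pH 5.5 buffer containing DTT, EDTA and 1 M NaCl. The reaction was started with substrate H-Lys-Ala-Arg-Val-Tyr-Phe(p-NO₂)-Glu-Ala-Nle-NH₂ (1.0 mM solution) and run 15 min at 37 °C, then stopped with 1M HCl. The cleaved N-terminal fragment was quantified by reversed-phase C18 HPLC.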

Plasmodium falciparum = assay: Antimalarial activity against chloroquine-sensitive Plasmodium falciparum NF54 in type O+ human erythrocytes after 48 hrs as reduced [3H]hypoxanthine uptake; assay type: functional, organism-based
How it was run: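 NF54 parasites grown in 2.4% O+ human erythrocyte suspension in RPMI 1640 with 25 mM HEPES, 27 mM NaHCO3, 10% heat-inactivated O+ human serum, under 3% O2/4% CO2/93% N2. Compounds serially diluted in 0.2% DMSO medium, incubated with culture 48 h, then 0.6 μCi [3H]hypoxanthine added for 20 h. Harvested on glass filters, scintillation counted. IC50 from dose-response curves.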

[2] = Cytotoxicity against rat L6 cells after 72 hrs by Alamar blue resazurin assay; assay type: cell-based; settings: read-out: TD50

Chain of Plasmepsin II (P46925 whole entry): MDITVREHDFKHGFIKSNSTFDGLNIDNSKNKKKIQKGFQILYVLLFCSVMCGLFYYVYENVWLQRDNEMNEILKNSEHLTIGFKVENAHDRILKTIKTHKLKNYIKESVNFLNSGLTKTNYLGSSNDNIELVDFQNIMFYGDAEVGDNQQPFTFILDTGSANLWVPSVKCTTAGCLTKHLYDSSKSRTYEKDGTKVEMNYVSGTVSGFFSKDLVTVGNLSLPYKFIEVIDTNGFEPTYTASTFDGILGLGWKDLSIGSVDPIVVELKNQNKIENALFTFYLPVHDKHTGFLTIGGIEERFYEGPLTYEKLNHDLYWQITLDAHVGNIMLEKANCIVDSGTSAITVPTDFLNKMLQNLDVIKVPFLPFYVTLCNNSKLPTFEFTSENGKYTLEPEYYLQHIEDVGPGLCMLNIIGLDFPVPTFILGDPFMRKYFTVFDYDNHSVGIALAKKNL

COc1ccc(OCC(=O)N[C@@H](Cc2ccccc2)[C@H](O)C(=O)N2CSC(C)(C)[C@H]2C(=O)N[C@H]2c3ccccc3C[C@H]2O)cc1
Ki (Plasmepsin II): 479 nM
inhibition [1]: 38%

Cc1cc(O)cc(C)c1OCC(=O)N[C@@H](Cc1ccccc1)[C@H](O)C(=O)N1CSC(C)(C)[C@H]1C(=O)N[C@H]1c2ccccc2C[C@H]1O
EC50 (Plasmodium falciparum): 3300 nM
Ki (Plasmepsin II): 5 nM
inhibition [1]: 98%

Cc1cc(N(C)C)cc(C)c1OCC(=O)N[C@@H](Cc1ccccc1)[C@H](O)C(=O)N1CSC(C)(C)[C@H]1C(=O)N[C@H]1c2ccccc2C[C@H]1O
CC50 at 72 h [2]: 45000 nM
EC50 (Plasmodium falciparum): 1200 nM
Ki (Plasmepsin II): 21 nM
inhibition [1]: 86%

CC1(C)SCN(C(=O)[C@@H](O)[C@H](Cc2ccccc2)NC(=O)COc2ccc([N+](=O)[O-])cc2)[C@@H]1C(=O)N[C@H]1c2ccccc2C[C@H]1O
CC50 at 72 h [2]: 63000 nM
EC50 (Plasmodium falciparum): 4200 nM
Ki (Plasmepsin II): 25 nM
inhibition [1]: 53%

CC1(C)SCN(C(=O)[C@@H](O)[C@H](Cc2ccccc2)NC(=O)COc2ccccc2N)[C@@H]1C(=O)N[C@H]1c2ccccc2C[C@H]1O
Ki (Plasmepsin II): 126 nM
inhibition [1]: 62%

CC1(C)SCN(C(=O)[C@@H](O)[C@H](Cc2ccccc2)NC(=O)COc2ccccc2CO)[C@@H]1C(=O)N[C@H]1c2ccccc2C[C@H]1O
Ki (Plasmepsin II): 132 nM
inhibition [1]: 61%

CC1(C)SCN(C(=O)[C@@H](O)[C@H](Cc2ccccc2)NC(=O)COc2ccccc2O)[C@@H]1C(=O)N[C@H]1c2ccccc2C[C@H]1O
Ki (Plasmepsin II): 112 nM
inhibition [1]: 34%

COc1ccccc1OCC(=O)N[C@@H](Cc1ccccc1)[C@H](O)C(=O)N1CSC(C)(C)[C@H]1C(=O)N[C@H]1c2ccccc2C[C@H]1O
Ki (Plasmepsin II): 153 nM
inhibition [1]: 27%

COc1cccc(OC)c1OCC(=O)N[C@@H](Cc1ccccc1)[C@H](O)C(=O)N1CSC(C)(C)[C@H]1C(=O)N[C@H]1c2ccccc2C[C@H]1O
Ki (Plasmepsin II): 782 nM
inhibition [1]: 54%

CC1(C)SCN(C(=O)[C@@H](O)[C@H](Cc2ccccc2)NC(=O)COc2c(Cl)cccc2Cl)[C@@H]1C(=O)N[C@H]1c2ccccc2C[C@H]1O
EC50 (Plasmodium falciparum): 5200 nM
Ki (Plasmepsin II): 39 nM
inhibition [1]: 95%

CC1(C)SCN(C(=O)[C@@H](O)[C@H](Cc2ccccc2)NC(=O)COc2ccc(O)cc2)[C@@H]1C(=O)N[C@H]1c2ccccc2C[C@H]1O
EC50 (Plasmodium falciparum): > 8000 nM
Ki (Plasmepsin II): 10 nM
inhibition [1]: 31%

CC1(C)SCN(C(=O)[C@@H](O)[C@H](Cc2ccccc2)NC(=O)COc2cccc(CO)c2)[C@@H]1C(=O)N[C@H]1c2ccccc2C[C@H]1O
EC50 (Plasmodium falciparum): > 8000 nM
Ki (Plasmepsin II): 9 nM
inhibition [1]: 24%

CC1(C)SCN(C(=O)[C@@H](O)[C@H](Cc2ccccc2)NC(=O)COc2ccccc2[N+](=O)[O-])[C@@H]1C(=O)N[C@H]1c2ccccc2C[C@H]1O
Ki (Plasmepsin II): 55 nM
inhibition [1]: 9%

CCCCNc1cc(C)c(OCC(=O)N[C@@H](Cc2ccccc2)[C@H](O)C(=O)N2CSC(C)(C)[C@H]2C(=O)N[C@H]2c3ccccc3C[C@H]2O)c(C)c1
CC50 at 72 h [2]: 22000 nM
EC50 (Plasmodium falciparum): 540 nM
Ki (Plasmepsin II): 30 nM
inhibition [1]: 85%

CC1(C)SCN(C(=O)[C@@H](O)[C@H](Cc2ccccc2)NC(=O)COc2ccc(N)cc2)[C@@H]1C(=O)N[C@H]1c2ccccc2C[C@H]1O
EC50 (Plasmodium falciparum): > 8000 nM
Ki (Plasmepsin II): 28 nM
inhibition [1]: 27%

CC1(C)SCN(C(=O)[C@@H](O)[C@H](Cc2ccccc2)NC(=O)COc2cccc(N)c2)[C@@H]1C(=O)N[C@H]1c2ccccc2C[C@H]1O
EC50 (Plasmodium falciparum): > 8000 nM
Ki (Plasmepsin II): 29 nM
inhibition [1]: 29%

CC1(C)SCN(C(=O)[C@@H](O)[C@H](Cc2ccccc2)NC(=O)COc2ccc(CO)cc2)[C@@H]1C(=O)N[C@H]1c2ccccc2C[C@H]1O
CC50 at 72 h [2]: > 120000 nM
EC50 (Plasmodium falciparum): 1100 nM
Ki (Plasmepsin II): 10 nM
inhibition [1]: 37%

Cc1ccc(OCC(=O)N[C@@H](Cc2ccccc2)[C@H](O)C(=O)N2CSC(C)(C)[C@H]2C(=O)N[C@H]2c3ccccc3C[C@H]2O)cc1
EC50 (Plasmodium falciparum): > 8000 nM
Ki (Plasmepsin II): 55 nM
inhibition [1]: 27%

Cc1cc(NCc2ccccn2)cc(C)c1OCC(=O)N[C@@H](Cc1ccccc1)[C@H](O)C(=O)N1CSC(C)(C)[C@H]1C(=O)N[C@H]1c2ccccc2C[C@H]1O
CC50 at 72 h [2]: > 120000 nM
EC50 (Plasmodium falciparum): 300 nM
Ki (Plasmepsin II): 10 nM
inhibition [1]: 91%

Cc1ccccc1OCC(=O)N[C@@H](Cc1ccccc1)[C@H](O)C(=O)N1CSC(C)(C)[C@H]1C(=O)N[C@H]1c2ccccc2C[C@H]1O
Ki (Plasmepsin II): 145 nM
inhibition [1]: 72%

Cc1cc(N)cc(C)c1OCC(=O)N[C@@H](Cc1ccccc1)[C@H](O)C(=O)N1CSC(C)(C)[C@H]1C(=O)N[C@H]1c2ccccc2C[C@H]1O
Ki (Plasmepsin II): 23 nM
inhibition [1]: 96%

COc1cccc(OCC(=O)N[C@@H](Cc2ccccc2)[C@H](O)C(=O)N2CSC(C)(C)[C@H]2C(=O)N[C@H]2c3ccccc3C[C@H]2O)c1
EC50 (Plasmodium falciparum): > 8000 nM
Ki (Plasmepsin II): 4 nM
inhibition [1]: 10%

Cc1cc(NCc2ccncc2)cc(C)c1OCC(=O)N[C@@H](Cc1ccccc1)[C@H](O)C(=O)N1CSC(C)(C)[C@H]1C(=O)N[C@H]1c2ccccc2C[C@H]1O
CC50 at 72 h [2]: > 120000 nM
EC50 (Plasmodium falciparum): 490 nM
Ki (Plasmepsin II): 6 nM
inhibition [1]: 91%

Cc1cc(NCc2cccnc2)cc(C)c1OCC(=O)N[C@@H](Cc1ccccc1)[C@H](O)C(=O)N1CSC(C)(C)[C@H]1C(=O)N[C@H]1c2ccccc2C[C@H]1O
CC50 at 72 h [2]: > 120000 nM
EC50 (Plasmodium falciparum): 500 nM
Ki (Plasmepsin II): 21 nM
inhibition [1]: 91%

CC1(C)SCN(C(=O)[C@@H](O)[C@H](Cc2ccccc2)NC(=O)COc2c(F)cccc2F)[C@@H]1C(=O)N[C@H]1c2ccccc2C[C@H]1O
CC50 at 72 h [2]: 55000 nM
EC50 (Plasmodium falciparum): 3300 nM
Ki (Plasmepsin II): 14 nM
inhibition [1]: 58%

CC1(C)SCN(C(=O)[C@@H](O)[C@H](Cc2ccccc2)NC(=O)COc2cccc([N+](=O)[O-])c2)[C@@H]1C(=O)N[C@H]1c2ccccc2C[C@H]1O
CC50 at 72 h [2]: 58000 nM
EC50 (Plasmodium falciparum): 2800 nM
Ki (Plasmepsin II): 38 nM
inhibition [1]: 12%

CNc1cc(C)c(OCC(=O)N[C@@H](Cc2ccccc2)[C@H](O)C(=O)N2CSC(C)(C)[C@H]2C(=O)N[C@H]2c3ccccc3C[C@H]2O)c(C)c1
CC50 at 72 h [2]: > 120000 nM
EC50 (Plasmodium falciparum): 450 nM
Ki (Plasmepsin II): 25 nM
inhibition [1]: 91%

Cc1cccc(C)c1OCC(=O)N[C@@H](Cc1ccccc1)[C@H](O)C(=O)N1CSC(C)(C)[C@H]1C(=O)N[C@H]1c2ccccc2C[C@H]1O
inhibition [1]: 98%

CC1(C)SCN(C(=O)[C@@H](O)[C@H](Cc2ccccc2)NC(=O)COc2cccc(O)c2)[C@@H]1C(=O)N[C@H]1c2ccccc2C[C@H]1O
EC50 (Plasmodium falciparum): > 8000 nM
Ki (Plasmepsin II): 10 nM
inhibition [1]: 13%

CC(C)c1cccc(C(C)C)c1OCC(=O)N[C@@H](Cc1ccccc1)[C@H](O)C(=O)N1CSC(C)(C)[C@H]1C(=O)N[C@H]1c2ccccc2C[C@H]1O
CC50 at 72 h [2]: 6300 nM
EC50 (Plasmodium falciparum): 2900 nM
Ki (Plasmepsin II): 23 nM
inhibition [1]: 0%

CCNc1cc(C)c(OCC(=O)N[C@@H](Cc2ccccc2)[C@H](O)C(=O)N2CSC(C)(C)[C@H]2C(=O)N[C@H]2c3ccccc3C[C@H]2O)c(C)c1
CC50 at 72 h [2]: 64000 nM
EC50 (Plasmodium falciparum): 720 nM
Ki (Plasmepsin II): 7 nM
inhibition [1]: 84%

CCCCCNc1cc(C)c(OCC(=O)N[C@@H](Cc2ccccc2)[C@H](O)C(=O)N2CSC(C)(C)[C@H]2C(=O)N[C@H]2c3ccccc3C[C@H]2O)c(C)c1
CC50 at 72 h [2]: 12000 nM
EC50 (Plasmodium falciparum): 430 nM
Ki (Plasmepsin II): 26 nM
inhibition [1]: 78%

Cc1cccc(OCC(=O)N[C@@H](Cc2ccccc2)[C@H](O)C(=O)N2CSC(C)(C)[C@H]2C(=O)N[C@H]2c3ccccc3C[C@H]2O)c1
EC50 (Plasmodium falciparum): > 8000 nM
Ki (Plasmepsin II): 42 nM
inhibition [1]: 13%

Cc1cc(F)cc(C)c1OCC(=O)N[C@@H](Cc1ccccc1)[C@H](O)C(=O)N1CSC(C)(C)[C@H]1C(=O)N[C@H]1c2ccccc2C[C@H]1O
CC50 at 72 h [2]: 29000 nM
EC50 (Plasmodium falciparum): 1400 nM
Ki (Plasmepsin II): 19 nM
inhibition [1]: 87%
